From ChEMBL document CHEMBL1141109, “Synthesis of an estrogen receptor beta-selective radioligand: 5-[18F]fluoro-(2R,3S)-2,3-bis(4-hydroxyphenyl)pentanenitrile and comparison of in vivo distribution with 16alpha-[18F]fluoro-17beta-estradiol” (J Med Chem, 2005)
Values belong to the compound of their own block, whether it stands above or below them.

What was measured:
[1] = Biodistribution of [18F]FEDPN in beta estrogen receptor knock out mouse ovaries after 30 min; (n=3); format: ADME, organism-based, Female gonad; conditions: in vivo, 0.5 h
How it was run: (§1)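 αERKO and βERKO mice, staged by daily vaginal smears and kept on estrogen-free chow, were studied in a nonestrous stage. Each mouse received 11 μCi of tracer in 130 μL of 10% ethanol/saline. Mice were killed at 30 min, 1 h or 2 h (n = 3 each). Organs were removed, blotted, weighed and gamma-counted against an injectate standard. Uptake is given as %ID/g ± SD.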

[2] = Biodistribution of [18F]FEDPN in beta estrogen receptor knock out mouse thymus after 2 h; (n=3); format: ADME, organism-based; conditions: in vivo; how it was run: as §1
[3] = Biodistribution of [18F]FEDPN in rat blood after 30 min when given in tail vein; (n=5); format: ADME, organism-based; conditions: in vivo, iv, 0.5 h
How it was run: (§2)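 Immature female Sprague–Dawley rats (<25 days old) under isoflurane/O2 got 20 µCi tracer in 150 µL 20% ethanol/saline by tail vein. […] Rats were killed at 30 min, 1 h or 2 h. Organs were blotted, weighed and gamma-counted against an injectate standard. Data are %ID/g ± SD, five rats per point.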

[4] = Biodistribution of [18F]FEDPN in beta estrogen receptor knock out mouse fat after 1 h; (n=3); format: ADME, organism-based, Adipose tissue; conditions: in vivo; how it was run: as §1
[5] = Biodistribution of [18F]FEDPN in beta estrogen receptor knock out mouse fat after 2 h; (n=3); format: ADME, organism-based, Adipose tissue; conditions: in vivo; how it was run: as §1
[6] = Biodistribution of [18F]FEDPN in beta estrogen receptor knock out mouse bone after 1 h; (n=3); format: ADME, organism-based, Bone element; conditions: in vivo; how it was run: as §1
[7] = Biodistribution of [18F]FEDPN in beta estrogen receptor knock out mouse brain after 2 h; (n=3); format: ADME, organism-based; conditions: in vivo; how it was run: as §1
[8] = Biodistribution of [18F]-FEDPN in rat fat after 30 min when given in tail vein; (n=5); format: ADME, organism-based, Adipose tissue; conditions: in vivo, iv, 0.5 h
How it was run: (§3)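 Immature female Sprague–Dawley rats (<25 days old) anesthetized with isoflurane/O2. Given 20 µCi tracer by tail vein in 150 µL of 20% ethanol/saline. […] Killed at 30 min, 1 h or 2 h. Blood and organs blotted, weighed and gamma-counted against a standard dilution of the injectate. Reported as %ID/g ± SD, n=5.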

[9] = Biodistribution of [18F]-FEDPN in rat kidney after 1 hr when given in tail vein; (n=5); format: ADME, organism-based; conditions: in vivo, iv; how it was run: as §3
[10] = Biodistribution of [18F]FEDPN in rat kidney after 30 min when given in tail vein; (n=5); format: ADME, organism-based; conditions: in vivo, iv, 0.5 h; how it was run: as §2
[11] = Biodistribution of [18F]FEDPN in rat ovaries after 30 min when given in tail vein; (n=5); format: ADME, organism-based, Female gonad; conditions: in vivo, iv, 0.5 h; how it was run: as §2
[12] = Biodistribution of [18F]-FEDPN in rat heart after 1 hr block when given in tail vein; (n=5); format: ADME, organism-based; conditions: in vivo, iv; how it was run: as §3
[13] = Biodistribution of [18F]FEDPN in beta estrogen receptor knock out mouse heart after 2 h; (n=3); format: ADME, organism-based; conditions: in vivo; how it was run: as §1
[14] = Biodistribution of [18F]FEDPN in beta estrogen receptor knock out mouse liver after 2 h; (n=3); format: ADME, organism-based; conditions: in vivo; how it was run: as §1
[15] = Biodistribution of [18F]FEDPN in alpha estrogen receptor knock out mouse blood after 1 h; (n=3); format: ADME, organism-based; conditions: in vivo
How it was run: (§4)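 ERKO female mice (αERKO or βERKO), rested 48 h after shipping, placed on estrogen-free chow, and staged by daily vaginal smears. Injected in a nonestrous stage with 11 µCi [18F]FEDPN in 130 µL of 10% ethanol/saline. Killed at 30 min, 1 h or 2 h. Organs counted and reported as %ID/g ± SD, three animals per point.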

[16] = Biodistribution of [18F]FEDPN in beta estrogen receptor knock out mouse fat after 30 min; (n=3); format: ADME, organism-based, Adipose tissue; conditions: in vivo, 0.5 h; how it was run: as §1
[17] = Biodistribution of [18F]FEDPN in beta estrogen receptor knock out mouse heart after 30 min; (n=3); format: ADME, organism-based; conditions: in vivo, 0.5 h; how it was run: as §1
[18] = Biodistribution of [18F]FEDPN in alpha estrogen receptor knock out mouse ovaries after 30 min; (n=3); format: ADME, organism-based, Female gonad; conditions: in vivo, 0.5 h; how it was run: as §1
[19] = Biodistribution of [18F]-FEDPN in alpha estrogen receptor knock out mouse spleen after 1 h; (n=3); format: ADME, organism-based; conditions: in vivo; how it was run: as §4
[20] = biological target: T1, Estrogen receptor (Mus musculus) (UniProt O08537+P19785); test: Ratio of [18F]FEDPN uptake in ovaries of ERbeta KO-mouse and ERalpha KO-mouse (nonestrus) after 2 hr
[21] = biological target: T1, Estrogen receptor (Mus musculus); test: Ratio of [18F]FEDPN uptake in uterus of ERbeta KO-mouse (diestrus) and ERalpha KO-mouse (nonestrus) after 30 min
[22] = biological target: T1, Estrogen receptor (Mus musculus); test: Ratio of [18F]FEDPN uptake in ovaries of ERbeta KO-mouse (diestrus) and ERalpha KO-mouse (nonestrus) after 30 min
[23] = Biodistribution of [18F]FES in alpha estrogen receptor knock out mouse uterus after 30 min; (n=3); format: ADME, organism-based; conditions: in vivo, 0.5 h
[24] = Biodistribution of [18F]FES in beta estrogen receptor knock out mouse heart after 30 min(n=2); mice in nonestrus stage; format: ADME, organism-based; conditions: in vivo, 0.5 h
[25] = Biodistribution of [18F]-FES in alpha estrogen receptor knock out mouse bone after 2 h; (n=3); format: ADME, organism-based, Bone element; conditions: in vivo
How it was run: (§5)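 Female αERKO mice were rested 48 h after shipping and fed estrogen-free chow. They were staged by daily vaginal smears and studied in diestrus. Each received 13 µCi [18F]FES in 100 µL 10% ethanol/saline and was sacrificed at 30 min, 1 h or 2 h (n = 3 per time). Tissue uptake is given as %ID/g ± SD.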

[26] = Biodistribution of [18F]FES in beta estrogen receptor knock out mouse blood after 30 min; (n=3); format: ADME, organism-based; conditions: in vivo, 0.5 h
[27] = Biodistribution of [18F]FES in alpha estrogen receptor knock out mouse brain after 1 h; (n=3); format: ADME, organism-based; conditions: in vivo
How it was run: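 αERKO mice were kept on estrogen-free chow and studied in diestrus, as staged by vaginal smear. Each was injected with 13 µCi tracer in 100 µL 10% ethanol/saline and killed at 30 min, 1 h or 2 h (n = 3 each). Organ activity was gamma-counted and expressed as %ID/g ± SD.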

[28] = Biodistribution of [18F]FES in alpha estrogen receptor knock out mouse liver after 2 h; (n=3); format: ADME, organism-based; conditions: in vivo; how it was run: as §5
[29] = Biodistribution of [18F]FES in beta estrogen receptor knock out mouse muscle after 2 h; (n=3); format: ADME, organism-based, Muscle tissue; conditions: in vivo
[30] = Biodistribution of [18F]-FES in beta estrogen receptor knock out mouse thymus after 1 h; (n=3); format: ADME, organism-based; conditions: in vivo
How it was run: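 Female βERKO mice in estrus were used because repeated swabbing had induced pseudopregnancy. They were fed estrogen-free chow. Each received 13 µCi [18F]FES in 100 µL 10% ethanol/saline and was sacrificed at 30 min, 1 h or 2 h (n = 3 each). Tissue uptake is given as %ID/g ± SD.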

[31] = Biodistribution of [18F]FES in alpha estrogen receptor knock out mouse fat after 2 h; (n=3); format: ADME, organism-based, Adipose tissue; conditions: in vivo; how it was run: as §5
[32] = Biodistribution of [18F]FES in alpha estrogen receptor knock out mouse fat after 30 min; (n=3); format: ADME, organism-based, Adipose tissue; conditions: in vivo, 0.5 h; how it was run: as §5

T1 sequence (O08537 whole entry, looked up): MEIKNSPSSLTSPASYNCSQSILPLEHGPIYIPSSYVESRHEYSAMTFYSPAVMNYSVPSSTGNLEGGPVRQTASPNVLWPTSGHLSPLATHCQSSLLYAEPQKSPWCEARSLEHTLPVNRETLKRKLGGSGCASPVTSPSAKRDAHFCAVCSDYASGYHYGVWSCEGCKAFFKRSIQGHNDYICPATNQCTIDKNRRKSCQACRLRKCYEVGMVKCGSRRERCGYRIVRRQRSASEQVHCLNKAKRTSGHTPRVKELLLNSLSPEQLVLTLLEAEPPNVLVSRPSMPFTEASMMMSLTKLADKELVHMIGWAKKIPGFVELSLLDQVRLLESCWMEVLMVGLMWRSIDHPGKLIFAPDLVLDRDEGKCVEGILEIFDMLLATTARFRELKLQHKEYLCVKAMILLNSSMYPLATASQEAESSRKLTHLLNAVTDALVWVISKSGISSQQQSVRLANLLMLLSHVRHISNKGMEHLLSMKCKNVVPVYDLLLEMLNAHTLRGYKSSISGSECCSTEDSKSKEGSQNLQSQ
T1 sequence (P19785 whole entry, looked up): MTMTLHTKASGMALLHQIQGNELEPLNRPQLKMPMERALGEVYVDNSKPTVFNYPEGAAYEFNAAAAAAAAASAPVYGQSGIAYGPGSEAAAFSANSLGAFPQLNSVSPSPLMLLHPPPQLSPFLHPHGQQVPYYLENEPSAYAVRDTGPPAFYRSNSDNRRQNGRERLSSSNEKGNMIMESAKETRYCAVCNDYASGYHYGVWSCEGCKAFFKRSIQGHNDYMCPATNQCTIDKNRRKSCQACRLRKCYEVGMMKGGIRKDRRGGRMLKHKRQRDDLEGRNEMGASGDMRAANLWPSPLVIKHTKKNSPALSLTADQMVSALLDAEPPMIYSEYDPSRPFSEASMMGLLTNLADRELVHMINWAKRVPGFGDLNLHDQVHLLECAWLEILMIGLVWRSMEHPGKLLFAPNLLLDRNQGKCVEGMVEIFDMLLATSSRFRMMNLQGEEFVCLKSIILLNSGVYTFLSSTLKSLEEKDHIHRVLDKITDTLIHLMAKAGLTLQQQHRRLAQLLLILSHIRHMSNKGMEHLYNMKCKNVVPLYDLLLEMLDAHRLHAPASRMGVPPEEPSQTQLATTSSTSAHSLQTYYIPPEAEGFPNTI

Biodistribution [1]: 1.4 %ID/g | Biodistribution [2]: 0.11 %ID/g | Biodistribution [3]: 0.64 %ID/g | Biodistribution [4]: 0.33 %ID/g | Biodistribution [5]: 0.09 %ID/g | Biodistribution [6]: 4.92 %ID/g | Biodistribution [7]: 0.3 %ID/g | Biodistribution [8]: 0.57 %ID/g | Biodistribution [9]: 1.75 %ID/g | Biodistribution [10]: 2 %ID/g | Biodistribution [11]: 0.93 %ID/g | Biodistribution [12]: 0.19 %ID/g | Biodistribution [13]: 0.21 %ID/g | Biodistribution [14]: 2.04 %ID/g | Biodistribution [15]: 0.42 %ID/g | Biodistribution [16]: 0.89 %ID/g | Biodistribution [17]: 1.6 %ID/g | Biodistribution [18]: 1.06 %ID/g | Biodistribution [19]: 0.61 %ID/g | Ratio [20]: 0.61 | Ratio [21]: 1.67 | Ratio [22]: 1.32
SMILES: N#C[C@H](c1ccc(O)cc1)[C@@H](CCF)c1ccc(O)cc1

Biodistribution [23]: 2.4 %ID/g | Biodistribution [24]: 0.95 %ID/g | Biodistribution [25]: 0.23 %ID/g | Biodistribution [26]: 0.67 %ID/g | Biodistribution [27]: 0.07 %ID/g | Biodistribution [28]: 3.67 %ID/g | Biodistribution [29]: 0.54 %ID/g | Biodistribution [30]: 0.92 %ID/g | Biodistribution [31]: 0.09 %ID/g | Biodistribution [32]: 1.51 %ID/g
SMILES: C[C@]12CC[C@@H]3c4ccc(O)cc4CC[C@H]3[C@@H]1C[C@@H](F)[C@@H]2O [FLUOROESTRADIOL]
